From ChEMBL document CHEMBL4138074, “(Indolylalkyl)piperidine carbamates as inhibitors of fatty acid amide hydrolase (FAAH)” (Medchemcomm, 2017)

Key:
[1] = molecular target: T1, Fatty-acid amide hydrolase 1 (Rattus norvegicus, UniProt P97612); assay: Inhibition of FAAH in rat brain microsomes assessed as reduction in enzyme-mediated 4-pyren-1-ylbutanoic acid release using N-(2-hydroxyethyl)-4-pyren-1-ylbutanamide as substrate incubated fro 60 mins by reversed phase HPLC method
T1 sequence (P97612 whole entry): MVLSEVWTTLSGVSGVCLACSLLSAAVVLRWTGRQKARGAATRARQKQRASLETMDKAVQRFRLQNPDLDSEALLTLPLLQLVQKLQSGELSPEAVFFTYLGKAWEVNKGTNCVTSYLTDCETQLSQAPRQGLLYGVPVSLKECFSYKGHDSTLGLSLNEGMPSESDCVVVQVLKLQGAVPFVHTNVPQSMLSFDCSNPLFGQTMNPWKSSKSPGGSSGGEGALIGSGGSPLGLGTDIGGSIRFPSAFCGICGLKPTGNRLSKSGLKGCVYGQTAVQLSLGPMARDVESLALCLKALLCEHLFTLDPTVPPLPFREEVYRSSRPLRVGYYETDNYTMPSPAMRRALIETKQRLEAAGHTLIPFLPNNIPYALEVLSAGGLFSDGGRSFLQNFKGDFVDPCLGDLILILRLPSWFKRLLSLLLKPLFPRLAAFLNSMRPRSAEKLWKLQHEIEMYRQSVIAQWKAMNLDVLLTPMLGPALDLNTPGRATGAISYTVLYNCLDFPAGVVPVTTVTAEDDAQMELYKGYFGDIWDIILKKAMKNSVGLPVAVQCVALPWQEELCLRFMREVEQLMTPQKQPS
Procedure, shortened: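 Rat brain microsomes as enzyme source; fluorogenic substrate N-(2-hydroxyethyl)-4-pyren-1-ylbutanamide, with Triton X-100 in the incubation buffer to solubilize substrate and stabilize the membrane-bound enzyme. Incubation 60 min. Released 4-pyren-1-ylbutanoic acid quantified by reversed-phase HPLC with fluorescence detection, using 6-pyren-1-ylhexanoic acid as internal standard. Product is compared with and without inhibitor. IC50 is the mean of at least two independent determinations.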

[2] = Metabolic stability in rat liver S9 fractions assessed as parent compound remaining in presence of NADPH incubated fro 30 mins by HPLC and MS-detection based method; type: ADME, subcellular, S9 fraction; conditions: read-out: Stability
Procedure, shortened: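 Compound incubated with rat liver S9 fraction plus cofactor NADPH for 30 min. Parent remaining measured by reversed-phase HPLC with MS detection and expressed as percent of parent. Mean ± SD of three independent determinations.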

[3] = Metabolic stability in porcine blood plasma assessed as parent compound remaining incubated fro 30 mins by HPLC and MS-detection based method; type: ADME, cell-free, Sus scrofa; conditions: pig, read-out: Stability
Procedure, shortened: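 Porcine blood plasma incubation, 30 min. Remaining parent quantified by reversed-phase HPLC with MS detection and reported as percent remaining. Mean ± SD, n = 3 independent determinations.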

Compound | IC50 [1] [nM] | remaining at 0.5 h [2] [%] | remaining at 0.5 h [3] [%]
O=C(Oc1ccccc1)N1CCC(CCn2ccc3ncccc32)CC1 | 1700 | – | –
O=C(Oc1ccccc1)N1CCC(CCn2ccc3ccc(F)cc32)CC1 | 46 | 82 | 93
O=C(Oc1ccccc1)N1CCC(CCn2ccc3c(F)cccc32)CC1 | 110 | – | –
O=C(Oc1ccccc1)N1CCN(CCn2ccc3ccncc32)CC1 | 310 | – | –
O=C(Oc1ccccc1)N1CCC(CCn2ccc3cccc(F)c32)CC1 | 52 | – | –
O=C(Oc1ccccc1)N1CCN(CCn2ccc3cnccc32)CC1 | 790 | – | –
COc1ccc2c(ccn2CCC2CCN(C(=O)Oc3ccccc3)CC2)c1 | 360 | – | –
Cc1ccc2c(ccn2CCC2CCN(C(=O)Oc3ccccc3)CC2)c1 | 700 | – | –
O=C(Oc1ccccc1)N1CCC(CCn2ccc3cc(Cl)ccc32)CC1 | 410 | – | –
O=C(Oc1ccccc1)N1CCC(Cn2ccc3ccccc32)CC1 | 9800 | 63 | 93
O=C(Oc1ccccc1)N1CCC(CCn2ccc3ccccc32)CC1 | 110 | 87 | 94
O=C(Oc1ccccc1)N1CCC(CCn2ccc3cc(F)ccc32)CC1 | 130 | – | –
O=C(Oc1ccccc1)N1CCC(CCCCn2ccc3ccccc32)CC1 | 180 | 78 | 87
O=C(Oc1ccccc1)N1CCN(CCn2ccc3ccc(F)cc32)CC1 | 180 | – | –
O=C(Oc1ccccc1)N1CCN(CCn2ccc3cccnc32)CC1 | 200 | – | –
CN(CCCCCn1ccc2ccc(F)cc21)C(=O)Oc1ccccc1 | 1600 | 65 | 93
O=C(Oc1ccccc1)N1CCC(CCn2c3ccccc3c3ccccc32)CC1 | 410 | – | –
O=C(Oc1ccccc1)N1CCC(CCCn2ccc3ccccc32)CC1 | 570 | 80 | 93
N#Cc1ccc2c(ccn2CCC2CCN(C(=O)Oc3ccccc3)CC2)c1 | 970 | – | –
